Data: ChEMBL document CHEMBL1255517, “CD4 mimics targeting the HIV entry mechanism and their hybrid molecules with a CXCR4 antagonist” (Bioorg Med Chem Lett, 2010)
pEC50, pIC50: −log10 of the molar value.

Columns and labels:
[1] = tested on: PM1; experiment: Inhibition of CD4-induced monoclonal antibody 4C11 binding to HIV1 JR-FL infected in human PM1 cells expressing CCR5 at 100 uM after 15 mins by FACS analysis (reference value: 27.60)
[2] = Cytotoxicity against human PM1 cells expressing CCR5 by MTT assay; type: cell-based
How it was run: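 Mock-infected PM1/CCR5 cells were exposed to compound, with viability read by MTT. CC50 is the concentration that reduces viability by 50%. Values are means with standard deviation from at least three independent experiments.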

[3] = tested on: Human immunodeficiency virus 1; experiment: Antiviral activity against HIV1 MNA infected in human PM1 cells expressing CCR5 assessed as protection against virus-induced cytopathogenicity by MTT assay; type: functional, organism-based; settings: Human immunodeficiency virus 1, MNA
How it was run: (§1)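 Cells were PM1/CCR5 infected with HIV-1, with viability read by MTT. IC50 is the compound concentration giving 50% protection against virus-induced cytopathogenicity. Values are means with standard deviation from at least three independent experiments.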

[4] = tested on: Human immunodeficiency virus 1; experiment: Antiviral activity against HIV1 isolate 89.6 infected in human PM1 cells expressing CCR5 assessed as protection against virus-induced cytopathogenicity by MTT assay; type: functional, organism-based; settings: Human immunodeficiency virus 1, isolate 89.6, PM1
How it was run: as §1

[5] = tested on: Human immunodeficiency virus 1; experiment: Antiviral activity against HIV1 3B infected in human PM1 cells expressing CCR5 assessed as protection against virus-induced cytopathogenicity by MTT assay; type: functional, organism-based; settings: Human immunodeficiency virus 1, 3B
How it was run: as §1

[6] = Cytotoxicity against human MT2 cells by MTT assay; type: cell-based
[7] = tested on: Human immunodeficiency virus 1; experiment: Antiviral activity against HIV1 3B infected in human MT2 cells assessed as protection against virus-induced cytopathogenicity by MTT assay; type: functional, organism-based
[8] = biological target: C-X-C chemokine receptor type 4 (Homo sapiens, UniProt P61073); experiment: Displacement of [125I]-SDF-1-alpha from CXCR4 expressed in CHO cells; type: cell-based
[9] = Selectivity index, ratio of CC50 for human PM1 cells expressing CCR5 to IC50 for HIV1 MNA; type: functional
[10] = tested on: Human immunodeficiency virus 1; experiment: Antiviral activity against HIV1 MTA infected in human PM1 cells expressing CCR5 assessed as protection against virus-induced cytopathogenicity by MTT assay; type: functional, organism-based; settings: Human immunodeficiency virus 1, MTA
How it was run: as §1

[11] = Selectivity index, ratio of CC50 for human MT-2 cells to IC50 for HIV1 IIIB
[12] = Human immunodeficiency virus 1, 3B, MT2

Sequence of C-X-C chemokine receptor type 4 (P61073 whole entry): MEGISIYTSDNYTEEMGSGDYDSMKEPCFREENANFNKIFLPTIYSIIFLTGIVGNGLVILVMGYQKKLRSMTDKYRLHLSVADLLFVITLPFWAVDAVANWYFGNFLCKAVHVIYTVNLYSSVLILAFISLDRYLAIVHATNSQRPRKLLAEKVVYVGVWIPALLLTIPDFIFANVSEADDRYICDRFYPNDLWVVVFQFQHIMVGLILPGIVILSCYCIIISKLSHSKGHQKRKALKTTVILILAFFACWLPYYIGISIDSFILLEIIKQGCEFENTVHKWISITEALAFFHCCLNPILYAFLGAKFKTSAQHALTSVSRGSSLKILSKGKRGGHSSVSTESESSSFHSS

Compound	RFU [1]	CC50 [2]	pIC50 [5]	other results
Cc1ccc(NC(=O)C(=O)NC2CCNCC2)cc1	46	190 µM		pIC50 [3]: 4.70
O=C(Nc1ccc(Cl)cc1)C(=O)NC1CCNCC1	49.9	100 µM		pIC50 [3]: 5.10
CN1CCC(NC(=O)C(=O)Nc2ccc(Cl)cc2)CC1	33.6	> 300 µM	4.17	pIC50 [4]: < 4.00
N=C(N)NCCC[C@H](NC(=O)[C@@H]1CSSC[C@H](NC(=O)[C@H](Cc2ccc3ccccc3c2)NC(=O)[C@H](CCCNC(=N)N)NC(=O)[C@H](CCCNC(=N)N)NC(=O)c2ccc(F)cc2)C(=O)N[C@@H](Cc2ccc(O)cc2)C(=O)N[C@@H](CCCNC(N)=O)C(=O)N[C@@H](CCCNC(=N)N)C(=O)N[C@H](CCCCNC(=O)CCC(=O)NCCCCN2CCC(NC(=O)C(=O)Nc3ccc(Cl)cc3)CC2)C(=O)N2CCC[C@H]2C(=O)N[C@@H](Cc2ccc(O)cc2)C(=O)N[C@@H](CCCNC(=N)N)C(=O)N[C@@H](CCCNC(N)=O)C(=O)N1)C(N)=O [listing 1 of 2 here]				CC50 [6]: 8.6 µM; pIC50 [7, 12]: 7.29; pEC50 [8]: 8.36
O=C(O)CN1CCC(NC(=O)C(=O)Nc2ccc(Cl)cc2)CC1	11.9	260 µM	< 4.00	
Cc1ccc(NC(=O)C(=O)NC2CC(C)(C)NC(C)(C)C2)cc1	8.66	210 µM		pIC50 [3]: 4.82
CC1(C)CC(NC(=O)C(=O)Nc2ccc(Cl)cc2)CC(C)(C)N1	18.4	110 µM	5.10	pIC50 [7, 12]: 5.68; pIC50 [4]: 5.00; pIC50 [3]: 4.92; Selectivity Index [9]: 19.2
CC(C)CN1CCC(NC(=O)C(=O)Nc2ccc(Cl)cc2)CC1	15.1	> 300 µM	< 4.00	pIC50 [10]: 4.55
NC(=O)NCCC[C@@H]1NC(=O)[C@H](CCCN=C(N)N)NC(=O)[C@H](Cc2ccc(O)cc2)NC(=O)[C@@H]2CCCN2C(=O)[C@@H](CCCCNC(=O)CCC(=O)NCCCCCCN2CCC(NC(=O)C(=O)Nc3ccc(Cl)cc3)CC2)NC(=O)[C@H](CCCN=C(N)N)NC(=O)[C@H](CCCNC(N)=O)NC(=O)[C@H](Cc2ccc(O)cc2)NC(=O)[C@@H](NC(=O)[C@H](Cc2ccc3ccccc3c2)NC(=O)[C@H](CCCN=C(N)N)NC(=O)[C@H](CCCN=C(N)N)NC(=O)c2ccc(F)cc2)CSSC[C@@H](C(=O)N[C@@H](CCCN=C(N)N)C(N)=O)NC1=O [listing 1 of 2 here]				Selectivity Index [11]: 219
O=C(O)CCC(=O)N1CCC(NC(=O)C(=O)Nc2ccc(Cl)cc2)CC1	26.1	> 300 µM	< 4.00	pIC50 [4]: < 4.00
CC(C)C(=O)N1CCC(NC(=O)C(=O)Nc2ccc(Cl)cc2)CC1	8.27	45 µM	< 4.00	
N=C(N)NCCC[C@H](NC(=O)[C@@H]1CSSC[C@H](NC(=O)[C@H](Cc2ccc3ccccc3c2)NC(=O)[C@H](CCCNC(=N)N)NC(=O)[C@H](CCCNC(=N)N)NC(=O)c2ccc(F)cc2)C(=O)N[C@@H](Cc2ccc(O)cc2)C(=O)N[C@@H](CCCNC(N)=O)C(=O)N[C@@H](CCCNC(=N)N)C(=O)N[C@H](CCCCNC(=O)CCC(=O)NCCCCCCCCN2CCC(NC(=O)C(=O)Nc3ccc(Cl)cc3)CC2)C(=O)N2CCC[C@H]2C(=O)N[C@@H](Cc2ccc(O)cc2)C(=O)N[C@@H](CCCNC(=N)N)C(=O)N[C@@H](CCCNC(N)=O)C(=O)N1)C(N)=O [listing 1 of 2 here]				Selectivity Index [11]: 244
NC(=O)NCCC[C@@H]1NC(=O)[C@H](CCCN=C(N)N)NC(=O)[C@H](Cc2ccc(O)cc2)NC(=O)[C@@H]2CCCN2C(=O)[C@@H](CCCCNC(=O)CCC(=O)NCCCCCCN2CCC(NC(=O)C(=O)Nc3ccc(Cl)cc3)CC2)NC(=O)[C@H](CCCN=C(N)N)NC(=O)[C@H](CCCNC(N)=O)NC(=O)[C@H](Cc2ccc(O)cc2)NC(=O)[C@@H](NC(=O)[C@H](Cc2ccc3ccccc3c2)NC(=O)[C@H](CCCN=C(N)N)NC(=O)[C@H](CCCN=C(N)N)NC(=O)c2ccc(F)cc2)CSSC[C@@H](C(=O)N[C@@H](CCCN=C(N)N)C(N)=O)NC1=O [listing 2 of 2 here]				CC50 [6]: 8 µM; pIC50 [7, 12]: 7.44; pEC50 [8]: 7.73
CC(=O)N1CCC(NC(=O)C(=O)Nc2ccc(Cl)cc2)CC1	29.1	> 300 µM	< 4.00	pIC50 [4]: < 4.00
N=C(N)NCCC[C@H](NC(=O)[C@@H]1CSSC[C@H](NC(=O)[C@H](Cc2ccc3ccccc3c2)NC(=O)[C@H](CCCNC(=N)N)NC(=O)[C@H](CCCNC(=N)N)NC(=O)c2ccc(F)cc2)C(=O)N[C@@H](Cc2ccc(O)cc2)C(=O)N[C@@H](CCCNC(N)=O)C(=O)N[C@@H](CCCNC(=N)N)C(=O)N[C@H](CCCCNC(=O)CCC(=O)NCCCCN2CCC(NC(=O)C(=O)Nc3ccc(Cl)cc3)CC2)C(=O)N2CCC[C@H]2C(=O)N[C@@H](Cc2ccc(O)cc2)C(=O)N[C@@H](CCCNC(=N)N)C(=O)N[C@@H](CCCNC(N)=O)C(=O)N1)C(N)=O [listing 2 of 2 here]				Selectivity Index [11]: 169
O=C(Nc1ccc(Br)cc1)C(=O)NC1CCNCC1	52.3	50 µM		pIC50 [3]: 5.22
CC1(C)CC(NC(=O)C(=O)Nc2ccc(Br)cc2)CC(C)(C)N1		93 µM		
N=C(N)NCCC[C@H](NC(=O)[C@@H]1CSSC[C@H](NC(=O)[C@H](Cc2ccc3ccccc3c2)NC(=O)[C@H](CCCNC(=N)N)NC(=O)[C@H](CCCNC(=N)N)NC(=O)c2ccc(F)cc2)C(=O)N[C@@H](Cc2ccc(O)cc2)C(=O)N[C@@H](CCCNC(N)=O)C(=O)N[C@@H](CCCNC(=N)N)C(=O)N[C@H](CCCCNC(=O)CCC(=O)NCCCCCCCCN2CCC(NC(=O)C(=O)Nc3ccc(Cl)cc3)CC2)C(=O)N2CCC[C@H]2C(=O)N[C@@H](Cc2ccc(O)cc2)C(=O)N[C@@H](CCCNC(=N)N)C(=O)N[C@@H](CCCNC(N)=O)C(=O)N1)C(N)=O [listing 2 of 2 here]				CC50 [6]: 8.6 µM; pIC50 ([7]; mt2): 7.45; pEC50 [8]: 8.15
Cc1cn([C@H]2C[C@H](N=[N+]=[N-])[C@@H](CO)O2)c(=O)[nH]c1=O [ZIDOVUDINE]				pIC50 [7, 12]: 7.31
